PP1 counter – PP1-alpha (human) inhibition in PP5 counter-screen; 0.9% of 320,000 active; inhibition, % at 6.7 µM; P62136; purified PP1alpha, OMFP fluorescence; AID 2235;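 active = inhibition above the mean inhibition of all tested compounds plus 3 SD, computed separately for each screening campaign, cut at about 15% in these data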
Rpn11 inh – blocks the human proteasome subunit Rpn11. inhibition, % at 20 µM. human 26S proteasome, Ub4-pepOG fluorescence polarization; 20S core pre-blocked with epoxomicin. 0.59% of 360,000 active. AID 588493;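 active = inhibition at 20 µM, scaled to each plate's controls, above about 33%, limit read from the data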
Target sequence (O00487 whole entry, looked up): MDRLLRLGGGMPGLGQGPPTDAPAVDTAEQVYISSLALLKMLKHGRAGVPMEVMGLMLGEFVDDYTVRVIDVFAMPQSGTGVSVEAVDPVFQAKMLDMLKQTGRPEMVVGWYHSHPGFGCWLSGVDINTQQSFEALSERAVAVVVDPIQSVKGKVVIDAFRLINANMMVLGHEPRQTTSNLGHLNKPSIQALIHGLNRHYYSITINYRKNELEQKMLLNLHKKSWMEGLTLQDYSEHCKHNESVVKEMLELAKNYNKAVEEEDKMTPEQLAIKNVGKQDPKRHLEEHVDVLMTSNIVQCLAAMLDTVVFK
HNF4A DNA FP – change in binding of human HNF4 alpha to DNA. P41235. HNF4a-FITC DNA binding, fluorescence polarization, 1 h. activity change, % at 10 µM. 0.3% of 360,000 active. AID 1224865; in the data active = activity change above about 30%, passing the limit was not always enough
NadD block – inhibitors of Staphylococcus aureus NadD; purified NadD enzyme, colorimetric absorbance read-out; inhibition, % at 20 µM; 0.78% of 360,000 active; in the data active = inhibition above about 26%
CSN inh – CSN deneddylation inhibition | AID 651999 | 0.38% of 360,000 active | Q92905 | Purified CSN, SCF-Nedd8-OG deneddylation, fluorescence polarization | inhibition, % at 12.5 µM;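 active = pattern-corrected inhibition above about 35%, with an unprinted fluorescence ratio check between 0.5 and 1.5, limit read from the data, passing the limit was not always enough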
Target sequence (Q92905 whole entry, looked up, one chain of several): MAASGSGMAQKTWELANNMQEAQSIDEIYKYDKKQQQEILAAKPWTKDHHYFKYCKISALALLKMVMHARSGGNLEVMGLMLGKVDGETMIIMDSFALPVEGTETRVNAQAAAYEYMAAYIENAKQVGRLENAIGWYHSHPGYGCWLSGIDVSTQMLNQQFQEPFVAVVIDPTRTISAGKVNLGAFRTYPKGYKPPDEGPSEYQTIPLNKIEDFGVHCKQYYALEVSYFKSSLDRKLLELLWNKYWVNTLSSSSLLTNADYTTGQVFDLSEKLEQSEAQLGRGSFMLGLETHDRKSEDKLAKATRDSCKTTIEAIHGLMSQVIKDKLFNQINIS
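Material: purified human Csn5 enzyme expressed in HEK293T cells / Medium: Tris buffer pH 7.5, NaCl, DTT, Tween-20, trehalose, ovalbumin / Compound dosing: 12.5 µM single point / Schedule: 90 min incubation of compound, enzyme and substrate at room temperature / Signal: fluorescence polarization of the substrate / Control set: no-enzyme wells high, enzyme-with-substrate wells low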
TPT1 inhibitor – blocks Candida albicans tRNA 2'-phosphotransferase | inhibition, % at 5 µM | 0.81% of 300,000 active | recombinant caTPT1, FP RNA substrate dephosphorylation;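 active = inhibition above the mean of all tested compounds plus 3 SD, set per screening campaign, cut at about 24% in these data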
caTPT1 confirm – confirmation of Candida albicans TPT1 inhibitors | shares compounds with TPT1 inhibitor | recombinant caTPT1, fluorescence polarization, RNase T1 coupled | inhibition, % at 5 µM | 74% of 2,400 active | AID 2149;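 active = inhibition above the primary screen limit, the mean inhibition of all tested compounds plus 3 SD, cut at about 25% in these data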
RNase T1 counter – RNase T1 inhibition in TPT1 counter-screen; shares compounds with TPT1 inhibitor; RNase T1 cleavage, fluorescence polarization, 1536-well; inhibition, % at 5 µM; 83% of 2,400 active;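 active = inhibition above the solvent-only control well mean plus 3 SD, limit set per screening run, cut at about 23% in these data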;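 also: inhibitors block cleavage so intact labeled substrate keeps polarization high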
Large screens that a line does not name were inactive (follow-up assays come after a bar, where shown). Rows were chosen to be rich in hits. Some 2.7% of all compounds tested hit in one or more screens of this group.

CCN1C(=O)S/C(=C/c2ccc(Sc3nc4ccccc4[nH]3)o2)C1=O	HNF4A DNA FP 102.2
Cc1cccc(N/C=C/c2onc(C)c2[N+](=O)[O-])c1	TPT1 inhibitor 62 | caTPT1 confirm 64 | RNase T1 counter 73
N#Cc1c(SCC(=O)Nc2ccc(C(F)(F)F)cc2)sc2c(O)cc(=O)[nH]c12	none
Cc1ccc(Cn2c(=N)n(CC(O)c3ccco3)c3ccccc32)cc1 (centres undefined)	none
Cc1ccccc1OCC(=O)Nc1nc(-c2ccncc2)cs1	none (no result: TPT1 inhibitor)
Cc1cccc(N=C2NC(=O)/C(=C/c3cccn3C)S2)c1	TPT1 inhibitor 30.7 | caTPT1 confirm 36.6 | RNase T1 counter 46.0
Cc1ccc(NC(=O)C2(C)CCN2C(=O)Cc2cc(F)ccc2F)cc1 (centres undefined)	none (no result: PP1 counter, TPT1 inhibitor)
CN(C)/C=C/C(=O)c1ccc(N2CCN(c3ncc(C(F)(F)F)cc3Cl)CC2)cc1	TPT1 inhibitor 80 | caTPT1 confirm inactive | RNase T1 counter inactive
Cc1ccc(N2CN(Cc3ccco3)CNC2=S)c(C)c1	TPT1 inhibitor 48 | caTPT1 confirm inactive | RNase T1 counter inactive
Cc1cc(O)ccc1N/C=C/c1onc(C)c1[N+](=O)[O-]	none
CC1CCCN(S(=O)(=O)c2ccc(NC(=O)[C@@H]3CCCN3C(=O)c3cccs3)cc2)C1 (some centres undefined)	none (no result: TPT1 inhibitor)
O=C(Nc1cccc(Cl)c1)c1nc[nH]c1C(=O)NCc1ccccc1	none (no result: TPT1 inhibitor)
CCN(Cc1ccc2c(c1)OCCO2)C(=O)CN1C(=O)NC2(CCCCC2)C1=O	none (no result: TPT1 inhibitor)
Cc1nc2ccccc2nc1OCC(=O)Nc1ccccc1	TPT1 inhibitor 96 | caTPT1 confirm inactive | RNase T1 counter inactive
COc1ccc(NC(=O)COc2cccc3c2CCN(C)C3=O)c(OC)c1	none
Oc1ccc(Nc2nc(-c3ccccc3)nc3ccccc23)cc1	none
CC(=O)c1ccc(Nc2nc(C(C)N)cs2)cc1 (centres undefined)	none (no result: PP1 counter, TPT1 inhibitor)
COc1ccc(Cl)cc1NC(=O)CN(C)S(=O)(=O)c1cccs1	none
COc1ccc(-n2c(NC(=O)c3ccco3)c(C#N)c3nc4ccccc4nc32)cc1	CSN inh 38, TPT1 inhibitor 36 | caTPT1 confirm 45 | RNase T1 counter 55
O=C1CC(NC(=O)c2ccc(Cl)cc2)C(=O)N1 (centres undefined)	TPT1 inhibitor 133.3 | caTPT1 confirm inactive | RNase T1 counter inactive
CCN(CC)S(=O)(=O)c1ccc(N2CCOCC2)c(NC(=O)c2ccc(=O)[nH]c2)c1	none (no result: PP1 counter, TPT1 inhibitor)
COc1ccc2ccccc2c1/C=N/N1C(=O)CSC1=S	TPT1 inhibitor 27 | caTPT1 confirm inactive | RNase T1 counter inactive
COc1ccc(/C=N/Nc2nc(-c3cccnc3)nc3ccccc23)cc1OC	none
CC1(C)CC(=O)C(C=Nc2ccc(N)cc2)=C(O)C1	none
O=C(O)C(=O)/C(=C\c1cccc(Cl)c1)c1ccc2ccccc2n1	TPT1 inhibitor 30.4 | caTPT1 confirm 42.0 | RNase T1 counter 57.9
CC(C)CNc1ncnc2c1ncn2[C@H]1CN(CCN2CCOCC2)C[C@@H](CO)O1	none (no result: PP1 counter, TPT1 inhibitor)
NC(=O)c1ncn([C@@H]2O[C@H](CNS(=O)(=O)c3cc4ccccc4s3)[C@@H](O)[C@H]2O)n1	none (no result: PP1 counter, TPT1 inhibitor)
CCCCCN1C=CC=C/C1=C\C=C(C#N)C#N	TPT1 inhibitor 41 | caTPT1 confirm 44 | RNase T1 counter 58
COc1ccc(Cc2nnc(N=Nc3c(O)[nH]c4ccc(Br)cc34)[nH]c2=O)cc1	NadD block 37.6
COc1ccc2ccccc2c1/C=N/NC(=S)NCCN1CCOCC1	none
CC(C)c1nc(CNC(=O)C2CCC(=O)N(CCc3cccc(F)c3)C2)cs1 (centres undefined)	none (no result: PP1 counter, TPT1 inhibitor)
CCc1ccc(-c2cc(C(=O)Nc3c(C)n(C)n(-c4ccccc4)c3=O)c3ccccc3n2)s1	TPT1 inhibitor 25 | caTPT1 confirm 33 | RNase T1 counter 43
COCCNC(=S)N/N=C/c1c2ccccc2cc2ccccc12	TPT1 inhibitor 40 | caTPT1 confirm 51 | RNase T1 counter 61
Cc1ccc(/C(C#N)=C\c2ccc(N3CCOCC3)o2)cc1	HNF4A DNA FP 80, TPT1 inhibitor 121 (not shown: Rpn11 inh) | caTPT1 confirm 154 | RNase T1 counter 147
CNC(=S)N/N=C/c1c2ccccc2c(Cl)c2ccccc12	TPT1 inhibitor 25 | caTPT1 confirm inactive | RNase T1 counter 24
O=C(NC12CC3CC(CC(C3)C1)C2)c1cc(F)c(F)c(F)c1F	TPT1 inhibitor 44 | caTPT1 confirm inactive | RNase T1 counter inactive
CN(C)c1ccc(C(=O)c2ccccc2)cc1	TPT1 inhibitor 48 | caTPT1 confirm inactive | RNase T1 counter inactive
CC(C(=O)NCc1ccccc1)n1c(-c2ccc3c(c2)CCO3)nc2ccccc21 (centres undefined)	none (no result: PP1 counter, Rpn11 inh, NadD block, TPT1 inhibitor)
O=P(O)(Cc1ccccc1)c1ccccc1	none (no result: PP1 counter, TPT1 inhibitor)
COc1ccc(/C(O)=C/c2nc3ccccc3n(-c3ccccc3)c2=O)cc1	HNF4A DNA FP 50, TPT1 inhibitor 67 | caTPT1 confirm 66 | RNase T1 counter 95
CC1Sc2ccc(S(=O)(=O)N3CCC(C(=O)N4CCN(C)CC4)CC3)cc2NC1=O (centres undefined)	none
COc1cc(/C=N/NC(=O)CC#N)cc(Br)c1O	TPT1 inhibitor 27 | caTPT1 confirm inactive | RNase T1 counter inactive
O=C1CC(c2ccccc2Oc2cccc(Cl)c2)C(n2cncn2)C(=O)C1C1NCCc2ccccc21 (centres undefined)	none
Cc1cccc(C(=O)Oc2ccccc2/C=N/Nc2ccc([N+](=O)[O-])cc2)c1	TPT1 inhibitor 39 | caTPT1 confirm 39 | RNase T1 counter 51
CCOC(=O)c1cccc(NC(=O)/C(=C\c2ccccc2)NC(=O)c2ccccc2Cl)c1	PP1 counter 16.7
CC(=O)N1c2ccc(S(=O)(=O)N3CCCC3C(=O)Nc3ccc(C)cc3)cc2CC1C (centres undefined)	none
COC(=O)c1ccc(CNC(=O)C2CCC(=O)N(C3CCCCCC3)C2)cc1 (centres undefined)	none
CN(C(=O)c1ccccc1F)C(c1ccccc1)c1ccccc1	none
Cc1ccc(C2C3CSCC=C3C(C#N)=C(N)C2(C#N)C#N)cc1 (centres undefined)	TPT1 inhibitor 27 | caTPT1 confirm inactive | RNase T1 counter 29
COC(=O)[C@@H](NCc1ccc(OC)c(B(O)O)c1)C(C)C	none (no result: PP1 counter, TPT1 inhibitor)
COc1ccc(CCNC(=O)c2ccc3c(c2)NC(=O)C(CSCc2cc(C)ccc2C)N3)cc1OC (centres undefined)	TPT1 inhibitor 129 (no result: Rpn11 inh, HNF4A DNA FP, NadD block, CSN inh) | caTPT1 confirm 124 | RNase T1 counter 122
COC(=O)c1ccc(-n2cc(-c3ccc(OC)cc3)[nH]c2=S)cc1	TPT1 inhibitor 38 | caTPT1 confirm 31 | RNase T1 counter 40
Cc1ccc(-c2nc3sc(C#N)c(N)n3c(=O)c2C#N)cc1	TPT1 inhibitor 24 (not shown: Rpn11 inh) | caTPT1 confirm 35 | RNase T1 counter 48
Cc1ccc(C(=O)C2=C(O)C(=O)N(Cc3cccnc3)C2c2cccc([N+](=O)[O-])c2)o1 (centres undefined)	none
